EBI2 block – EBI2 receptor antagonists, beta-arrestin recruitment, primary screen, cell-based, luminescence, 7a,25-OHC stimulation, uHTS | G-protein coupled receptor 183 (Homo sapiens), P32249 | hit rate 0.81% among 360,000 | inhibition, % at 5 µM | 7a,25-OHC stimulated | AID 651636, 2012; in the data active means inhibition above about 38%;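 further: enzyme fragment complementation signal reports receptor beta-arrestin coupling in cells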
Target sequence (P32249 whole entry, looked up, the tested form may be a part): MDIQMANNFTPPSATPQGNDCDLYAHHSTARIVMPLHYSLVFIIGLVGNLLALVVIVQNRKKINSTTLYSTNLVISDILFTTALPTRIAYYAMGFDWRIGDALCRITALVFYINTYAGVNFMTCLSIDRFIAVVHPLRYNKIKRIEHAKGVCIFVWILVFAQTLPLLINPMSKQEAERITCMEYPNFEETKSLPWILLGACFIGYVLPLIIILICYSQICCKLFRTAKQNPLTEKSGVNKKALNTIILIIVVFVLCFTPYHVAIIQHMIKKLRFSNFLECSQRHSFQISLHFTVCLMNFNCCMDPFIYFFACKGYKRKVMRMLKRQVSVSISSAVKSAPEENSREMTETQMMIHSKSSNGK
APJ antagonist – antagonists of human apelin receptor APJ, primary screen, CHO-K1 cells, beta-arrestin complementation, luminescence. P35414. inhibition, % at 20 µM. hit rate 0.32% among 330,000. AID 2521, 2010;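 active means inhibition above about 40% at 20 µM, limit read from the data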;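 further: cells challenged with 10 nM apelin-13 agonist together with compound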
CCR6 antag – CCR6 receptor antagonists, primary screen, cell-based, CHO-K1, luminescence, beta-arrestin, uHTS; C-C chemokine receptor type 6 (Homo sapiens), P51684; CHO-K1 CCR6 PathHunter beta-arrestin, CCL20-stimulated; inhibition, % at 20 µM; hit rate 0.49% among 340,000; AID 493098, 2011;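 active means compounds whose inhibition of the agonist-driven luminescence signal at 20 µM reaches about 50%, limit read from the data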;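 further: cells stimulated with CCL20 at 14 nM final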
Target sequence (P51684 whole entry, looked up): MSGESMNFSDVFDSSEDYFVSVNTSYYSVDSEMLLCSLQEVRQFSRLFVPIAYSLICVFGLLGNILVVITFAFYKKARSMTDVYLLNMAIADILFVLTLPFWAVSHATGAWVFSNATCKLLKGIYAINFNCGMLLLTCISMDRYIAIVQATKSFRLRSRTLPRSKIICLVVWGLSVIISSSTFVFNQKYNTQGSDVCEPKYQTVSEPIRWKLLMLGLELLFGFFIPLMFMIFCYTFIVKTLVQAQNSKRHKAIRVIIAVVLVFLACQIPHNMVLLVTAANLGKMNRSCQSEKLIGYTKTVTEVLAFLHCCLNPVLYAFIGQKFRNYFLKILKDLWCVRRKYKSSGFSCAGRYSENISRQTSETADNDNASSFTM
APJ agonist – agonists of human apelin receptor APJ, primary screen, CHO-K1 cells, PathHunter beta-arrestin, luminescence; activation, % at 20 µM; 0% DMSO wells, 100% apelin; AID 2520, 2010; hit rate 0.11% among 330,000;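 active means activation more than six SD over the plate average, tested at 20 µM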
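Test system – PathHunter CHO-K1 APJ (AGTRL-1) beta-arrestin reporter cells · Input – 1000 cells/well · Compound – single test compound dose, 20 µM final, 1% DMSO · Times – compound stimulation 90 min at 25 °C, detection 60 min · Technique – beta-gal luminescence · Read-out basis – APJ–arrestin association signal · Control set – negative DMSO alone, positive Apelin-13 at 10 nM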
Beta2AR agonist – beta2AR agonists driving receptor internalization, primary screen, cell-based, FAP fluorogen, flow cytometry; Beta-2 adrenergic receptor (Homo sapiens), P07550; Am2.2-beta2AR cells; response, % (test concentration not listed); hit rate 0.43% among 340,000; AID 504454, 2011;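 active means response above a set limit, near 3 SD of response in nonfluorescent compounds, cut at about 42% in these data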
CXCR6 inh – CXCR6 receptor inhibitors, primary screen, cell-based, beta-arrestin, luminescence, CHO-K1 PathHunter, 1536-well; C-X-C chemokine receptor type 6 (Homo sapiens), O00574; inhibition, % at 20 µM; hit rate 0.36% among 360,000; AID 602244, 2012; in the data active means inhibition above about 34%, passing the limit was not always enough;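 further: antagonist mode with CXCL16 agonist at 10 nM final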
EBI2 conf – EBI2 antagonist hit retest, beta-arrestin, confirmation, cell-based, single concentration, luminescence, 7a,25-OHC stimulation; inhibition, % at 5 µM; hit rate 29% among 2,400; 7a,25-OHC antagonism; shares compounds with EBI2 block;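 active means inhibition of at least 50%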
EBI2 ag – EBI2 agonist activity of antagonist hits, confirmation, counter-screen for EBI2 antagonist project, cell-based, single concentration, agonist mode, luminescence; shares compounds with EBI2 block; EBI2-expressing cells, 60 min; 0% vehicle, 100% 7α,25-dihydroxycholesterol control; activation, % at 5 µM; 2,400 tested, under 10 active; AID 652000, 2013;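 active means activation of at least 50%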
bGal counter – E. coli beta-galactosidase enzyme inhibition, confirmation, counter-screen for EBI2 antagonist project, biochemical, luminescence, single concentration. shares compounds with EBI2 block. purified beta-galactosidase, luminescent Galacton Star, 15 min. inhibition, % at 5 µM. hit rate 1% among 2,400. AID 652176, 2013;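 active means replicate-average signal at least 3 plate SD below neutral wells, shown as high inhibition, flagging enzyme-inhibiting false positives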;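 further: higher means stronger loss of beta-gal luminescence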
Of the large screens only hits and unclear results are named; the others gave an inactive call (follow-up assays come after a bar, where shown). This is a sample that favours compounds with a hit; in the whole collection about 1.8% have one here.

COc1ccc(S(=O)(=O)N2CCC[C@H]2C(=O)N2CCC[C@H]2C(=O)N(C)Cc2ccccc2)cc1C	none (no result: APJ antagonist, CCR6 antag, APJ agonist, Beta2AR agonist)
Cc1nn(-c2ccccc2)c(N)c1-c1ccccc1	none
CC1(C(=O)NCc2cccc3ccccc23)CCN1C(=O)Cc1ccc(-c2ccccc2)cc1 (configuration not stated)	none (no result: APJ antagonist, CCR6 antag, APJ agonist, Beta2AR agonist)
COc1ccc(N2C(=O)CSC2c2ccccc2)cc1 (configuration not stated)	none
CC1CCN(C(=O)CSc2nnc(Cc3cccn3C)n2CCc2ccccc2)CC1	EBI2 block 47 | EBI2 conf inactive | EBI2 ag inactive | bGal counter inactive
Cc1ccc(CNC(=O)C2CCN(S(=O)(=O)N3CCC4(CC3)OCCO4)CC2)cc1	EBI2 block 45 | EBI2 conf inactive | EBI2 ag inactive | bGal counter inactive
COc1ccc(-c2cc3nc(-c4ccccc4)cc(N4CCN(C(=O)c5ccccc5)CC4)n3n2)cc1	none (no result: APJ antagonist, CCR6 antag, APJ agonist, Beta2AR agonist)
O=C(O)c1cc2c(ncc3c(=O)n(-c4ccccc4)[nH]c32)s1	none (no result: APJ antagonist, CCR6 antag, APJ agonist, Beta2AR agonist)
O=C(/C=C/c1ccc(Cl)cc1)Nc1ccc(N2CCCCC2)cc1	EBI2 block 44 | EBI2 conf inactive | EBI2 ag inactive | bGal counter inactive
O=C(O)c1ccc(NC2=C/C(=N/S(=O)(=O)c3cccs3)c3ccccc3C2=O)cc1	none (no result: APJ antagonist, CCR6 antag, APJ agonist, Beta2AR agonist)
COc1ccc(C2=Nc3ccccc3N(C(=O)c3ccncc3)C2C(=O)NC(C)(C)C)cc1 (configuration not stated)	none (no result: APJ antagonist, CCR6 antag, APJ agonist, Beta2AR agonist, CXCR6 inh)
Cc1cn(CC(=O)NCCCN2CCCC2=O)c(=O)[nH]c1=O	none (no result: APJ antagonist, APJ agonist)
COc1cccc(-c2ccc(NC(=O)C3CCCN(Cc4cnc(N(C)C)s4)C3)cc2)c1 (configuration not stated)	none
Nc1sc(-c2ccccc2)cc1C(=O)N1CCNCC1	EBI2 block 46 (no result: APJ antagonist, CCR6 antag, APJ agonist, Beta2AR agonist, CXCR6 inh) | EBI2 conf inactive | EBI2 ag inactive | bGal counter inactive
Cc1ccc(C)c(S(=O)(=O)N2CCN(C(=O)CCCc3c[nH]c4ccccc34)CC2)c1	EBI2 block 60.3 | EBI2 conf inactive | EBI2 ag inactive | bGal counter inactive
COc1ccc(NC(=O)N(C)C[C@@H]2OCc3cn(nn3)CCCC(=O)N([C@H](C)CO)C[C@H]2C)cc1	none (no result: APJ antagonist, CCR6 antag, APJ agonist, Beta2AR agonist)
COc1ccc(NC(=O)C2CCN(S(=O)(=O)c3cccs3)CC2)cc1OC	none
C[C@@H](C(=O)NC1CCN(Cc2ccccc2)CC1)N1C(=O)N2CCc3c([nH]c4ccccc34)[C@@]2(C)C1=O	none
COc1ccc(/C=C/C(=O)N2CCN(c3ccccn3)CC2)cc1	EBI2 block 93.2 | EBI2 conf 75.8 | EBI2 ag inactive | bGal counter inactive
CC(C)(C)c1ccc(C(O)c2ncc(-c3ccccc3F)[nH]2)cc1 (configuration not stated)	none (no result: APJ antagonist, CCR6 antag, APJ agonist, Beta2AR agonist)
COc1cccc(/C=C/C(=O)N2CCN(c3ccccn3)CC2)c1	EBI2 block 74.9 | EBI2 conf inactive | EBI2 ag inactive | bGal counter inactive
Cc1ccc(C2(c3ccc(C)cc3)CC2C(=O)NC(C)C)cc1 (configuration not stated)	none
CC(=O)N1CCc2c(sc(NC(=O)c3ccc([N+](=O)[O-])o3)c2C(N)=O)C1	none (no result: APJ antagonist, CCR6 antag, APJ agonist, Beta2AR agonist)
CC(=O)Nc1ccc(S(=O)(=O)N2CCC(C(=O)NCCc3c[nH]c4ccccc34)CC2)cc1	EBI2 block 49 | EBI2 conf inactive | EBI2 ag inactive | bGal counter inactive
CCOC(=O)C1=C(O)/C(=C/c2cc(OC)c(O)c(OC)c2)SC1=Nc1ccc(OC)cc1	EBI2 block 49 (no result: APJ antagonist, APJ agonist) | EBI2 conf inactive | EBI2 ag inactive | bGal counter inactive
CCN1CCC(O)(C(C(=O)OC)c2ccccc2)CC1 (configuration not stated)	none (no result: APJ antagonist, APJ agonist)
CCc1ccc(CN(Cc2cccnc2)C(=O)/C=C/c2ccc(OC)cc2)cc1	EBI2 block 61.9 | EBI2 conf inactive | EBI2 ag inactive | bGal counter inactive
CCc1ccc(CCC(=O)N2CCN(S(=O)(=O)c3ccc(Br)cc3)CC2)cc1	EBI2 block 88 (no result: APJ antagonist, CCR6 antag, APJ agonist, Beta2AR agonist) | EBI2 conf 52 | EBI2 ag inactive | bGal counter inactive
Oc1c(CN2CCCCC2)cc(Br)c2cccnc12	none
CC(CCc1ccccc1)NCc1ccc(Cl)cc1Cl (configuration not stated)	EBI2 block 62 | EBI2 conf inactive | EBI2 ag inactive | bGal counter inactive
Cc1cc(OCC(=O)N(C)Cc2ccccc2)cc(C)c1Cl	EBI2 block 87 | EBI2 conf 65 | EBI2 ag inactive | bGal counter inactive
CN1CCN(S(=O)(=O)c2cc([N+](=O)[O-])ccc2N/N=C/c2ccc(Cl)cc2)CC1	none
COc1cc(/C=C/C(=O)NCC2CCCCC2)cc(OC)c1OC	EBI2 block 52 | EBI2 conf inactive | EBI2 ag inactive | bGal counter inactive
CN(Cc1ccccc1)C(=O)COc1ccc2ccccc2c1	EBI2 block 90 | EBI2 conf 87 | EBI2 ag inactive | bGal counter inactive
CC1(C(=O)NCC2CC2)CCN1C(=O)C1(c2ccc(Cl)cc2)CC1 (configuration not stated)	none (no result: APJ antagonist, CCR6 antag, APJ agonist, Beta2AR agonist)
NCCCCCNC(=O)c1[nH]cnc1C(=O)N[C@@H](Cc1ccccc1)C(=O)OCc1ccccc1	none
CCCCCn1c(SCc2ccncc2)nc2cc(C(=O)NCc3ccco3)ccc2c1=O	EBI2 block 38 | EBI2 conf inactive | EBI2 ag inactive | bGal counter inactive
Cc1ccc(S(=O)(=O)N2CCN(C(=O)NCc3ccc(F)cc3)CC2)c(C)c1	EBI2 block 68 | EBI2 conf inactive | EBI2 ag inactive | bGal counter inactive
CCc1ccc(CNC(=O)C2CCN(S(=O)(=O)N3CCC4(CC3)OCCO4)CC2)cc1	EBI2 block 47 | EBI2 conf inactive | EBI2 ag inactive | bGal counter inactive
O=C(CCC(=O)Nc1ccc(Cl)cc1Cl)N/N=C/c1ccc([N+](=O)[O-])o1	none (no result: Beta2AR agonist)
Cc1cccc(-n2c(C)nc3cc(C(=O)NCCN4CCOCC4)ccc32)c1	none (no result: APJ antagonist, CCR6 antag, APJ agonist, Beta2AR agonist)
c1ccc(Nc2nc(NCC3CCCO3)c3ccccc3n2)cc1 (configuration not stated)	none
